Assay outcomes as filed in PubChem.
NTR1 ag = agonists of human NTR1, primary screen, imaging, U2OS cells, beta-arrestin-GFP, high content. NTR1-U2OS beta-arrestin-GFP spot imaging, agonist mode. 330,000 compounds, 0.17% hits. activation, % at 20 µM;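 active means activation at or above 40% of the spot to cytoplasm intensity ratio, with at least 20 cells analyzed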;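 further: 0% = DMSO without peptide and 100% = 100 nM NTR1 peptide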
PLC-gamma1 inh = PLC-gamma1 enzyme inhibitors, primary screen, biochemical, fluorescence, purified enzyme; 1-phosphatidylinositol 4,5-bisphosphate phosphodiesterase gamma-1 (Homo sapiens), P19174; fluorogenic substrate; inhibition, % at 12.2 µM; 370,000 compounds, 0.84% hits
Target sequence (P19174 whole entry, looked up): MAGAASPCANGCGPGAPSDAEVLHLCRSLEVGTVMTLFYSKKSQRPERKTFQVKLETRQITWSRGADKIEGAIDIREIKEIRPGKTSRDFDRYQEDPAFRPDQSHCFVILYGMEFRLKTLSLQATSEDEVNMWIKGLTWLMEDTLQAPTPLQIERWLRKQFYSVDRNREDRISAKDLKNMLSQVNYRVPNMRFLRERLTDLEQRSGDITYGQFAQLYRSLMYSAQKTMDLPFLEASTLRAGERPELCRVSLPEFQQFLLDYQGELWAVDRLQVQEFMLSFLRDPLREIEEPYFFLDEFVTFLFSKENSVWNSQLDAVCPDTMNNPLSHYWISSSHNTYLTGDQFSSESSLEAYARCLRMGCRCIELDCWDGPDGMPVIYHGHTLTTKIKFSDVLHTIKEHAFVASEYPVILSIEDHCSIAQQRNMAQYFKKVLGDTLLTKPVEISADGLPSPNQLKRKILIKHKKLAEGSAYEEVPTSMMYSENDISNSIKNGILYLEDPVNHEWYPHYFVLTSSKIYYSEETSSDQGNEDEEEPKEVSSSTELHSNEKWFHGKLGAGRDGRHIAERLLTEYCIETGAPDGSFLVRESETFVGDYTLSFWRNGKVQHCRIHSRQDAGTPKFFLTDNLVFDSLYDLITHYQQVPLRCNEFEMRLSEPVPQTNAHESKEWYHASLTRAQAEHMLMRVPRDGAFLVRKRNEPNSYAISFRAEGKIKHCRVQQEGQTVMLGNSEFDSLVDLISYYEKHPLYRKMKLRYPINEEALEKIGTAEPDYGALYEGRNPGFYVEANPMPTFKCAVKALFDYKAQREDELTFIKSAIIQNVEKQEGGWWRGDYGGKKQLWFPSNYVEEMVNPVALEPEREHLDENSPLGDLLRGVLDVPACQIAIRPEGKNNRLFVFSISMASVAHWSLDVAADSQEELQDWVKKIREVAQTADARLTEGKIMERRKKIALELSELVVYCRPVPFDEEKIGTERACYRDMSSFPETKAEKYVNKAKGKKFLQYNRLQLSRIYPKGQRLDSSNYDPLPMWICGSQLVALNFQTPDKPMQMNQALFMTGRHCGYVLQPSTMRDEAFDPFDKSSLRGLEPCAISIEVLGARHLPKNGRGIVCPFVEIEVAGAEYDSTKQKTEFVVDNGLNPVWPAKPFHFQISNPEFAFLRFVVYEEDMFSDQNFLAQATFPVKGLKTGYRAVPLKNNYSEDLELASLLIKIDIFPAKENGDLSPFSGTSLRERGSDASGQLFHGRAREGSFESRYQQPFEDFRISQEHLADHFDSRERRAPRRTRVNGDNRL
Arrestin-AP2 inh = inhibitors of beta-arrestin/AP2 binding, primary screen, biochemical, GPCR trafficking, flow cytometry | beta-arrestin 1 C-terminal peptide binding to AP2 beta2-adaptin appendage (human) | FITC-arrestin peptide / GST-AP2 beads; AP2 beta2 appendage carries R879A mutation | inhibition, % at 10 µM | 340,000 compounds, 0.31% hits;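 active means inhibition above a set limit, near 3 SD of compounds lacking own fluorescence, cut at about 54% in these data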;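 further: plate controls were DMSO wells for no effect and 5 µM unlabelled arrestin peptide for full effect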
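System: GST-AP2 R879A glutathione beads; medium: PBS, Tween 20 0.05%, BSA 0.1%; reagent: fluorescein-tagged arrestin peptide at 50 nM final; schedule: pre-incubation 12 min, peptide binding 1 h, room temperature; detection: flow cytometry, FL1 (488/535 nm); read-out: inhibition as reduced fluorescein signal on beads, percent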
PLC-beta3 inh = human PLC-beta3 inhibitors, primary screen, biochemical, fluorescence. Purified PLC-beta3, fluorogenic substrate. 1-phosphatidylinositol 4,5-bisphosphate phosphodiesterase beta-3 (Homo sapiens), Q01970. 370,000 compounds, 0.18% hits. inhibition, % at 12.2 µM; in the data active means inhibition above about 11%;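 further: 0% = median of compound wells on plate and 100% = full blocker control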
PLCg1 ctr = PLC-gamma1 enzyme inhibitors, counter-screen for PLC-beta3 inhibitor project, biochemical, fluorescence; inhibition, % at 12.3 µM; purified PLC-gamma1, fluorogenic substrate; AID 743258, 2014; 3,300 compounds, 3.1% hits; shares compounds with PLC-gamma1 inh
PLCb3 confirm = PLC-beta3 inhibitor confirmation, biochemical, fluorescence, purified enzyme; shares compounds with PLC-gamma1 inh; fluorogenic substrate fluorescence; inhibition, % at 12.3 µM; 3,300 compounds, 1% hits; in the data active means inhibition above about 11%
Numbers without * were called inactive; . = no result shown. Rows were chosen to be rich in hits. Some 1.3% of all compounds tested hit in one or more screens of this group. Unless noted, no stated cut-off is given here; in the data, active means inhibition above about 9.5%; inactive means the rest.

SMILES | NTR1 ag | PLC-gamma1 inh | Arrestin-AP2 inh | PLC-beta3 inh | PLCg1 ctr | PLCb3 confirm
CCCC[C@H]1C2CC(OC(=O)Nc3ccccc3C)C(C2)[C@H]2CCCCN21 (stereo partly drawn) | . | 3.0 | . | 0.6 | . | .
COc1ccc(OC)c(NC(=O)COC(=O)Cc2ccc(Br)cc2)c1 | 1.6 | -1.3 | -6.6 | -2.6 | . | .
CC(C)(C)N(Cc1cn(CC2CCCCC2)nn1)S(=O)(=O)c1ccc(F)cc1Br | . | 3.0 | . | 3.4 | . | .
Cc1ccc(C2(C)NC(=O)N(CC(=O)Nc3cc(S(=O)(=O)N4CCOCC4)ccc3C)C2=O)cc1 (stereo not drawn) | 2.9 | 10.2* | 5.0 | 8.9 | -2.8 | 2.0
COc1ccc(C(=O)NCC(=O)OCCCOC(=O)CNC(=O)c2ccc(OC)c(OC)c2)cc1OC | 0.4 | 12.4* | -11.2 | 5.2 | -6.0 | -19.4
Cc1sc2ncn(CC(=O)NCCN3CCOCC3)c(=O)c2c1S(=O)(=O)N1CCC(C)CC1 | -0.1 | 11.2* | 0.7 | 3.4 | -8.1 | -5.4
CCC1Sc2ccccc2N(CC(=O)NCCC(C)C)C1=O (stereo not drawn) | 0.3 | 12.6* | 9.2 | 3.1 | -7.2 | -1.9
O=C(OC12CCCN(C1)/C(=C/c1cccnc1)C2)c1ccco1 (stereo not drawn) | . | -2.1 | . | -3.0 | . | .
COc1cccc(C(=O)N(CN2CCCC2=O)c2cccc(Cl)c2)c1 | -1.2 | 11.0* | 1.0 | 5.8 | -1.7 | 0.0
CC1=NN(c2ccc(C)cc2C)C(=O)C1C(c1ccccc1O)C1C(=O)N(c2ccc(C)cc2C)N=C1C (stereo not drawn) | -1.6 | 12.9* | 16.7 | 6.4 | -6.8 | -3.5
O=C(COc1ccccc1[N+](=O)[O-])NCCCN1CCCC1=O | 0.4 | 4.0 | 28.4 | 2.9 | . | .
O=C(Cc1ccc(NC2=NC3CS(=O)(=O)CC3S2)cc1)NCc1ccc(Cl)cc1 (stereo not drawn) | 3.0 | 11.4* | -1.7 | 1.4 | -2.0 | -1.2
Nc1cc(=O)[nH]c(SCC(=O)Nc2cc(S(=O)(=O)N3CCOCC3)ccc2Cl)n1 | -2.0 | -0.4 | 4.2 | 2.5 | . | .
CC(C)CCCCCCCCc1cccc(O)c1C(=O)O | . | -2.4 | . | -3.1 | . | .
COC(=O)COc1nc(C)c2c(c1C#N)CC(C)(C)OC2 | -0.8 | 0.7 | -0.4 | 10.9* | 4.3 | 6.2
N#CC(c1ccc(Cl)cc1)c1nc2ccccc2nc1C(F)(F)F (stereo not drawn) | 2.5 | -1.8 | 6.9 | -1.2 | . | .
O=C(Nc1ccc(Cl)cc1)c1cccc(NC2=NC3CS(=O)(=O)CC3S2)c1 (stereo not drawn) | 4.8 | 12.0* | 9.4 | 4.1 | -4.9 | -4.8
O=C(Nc1ccccc1C(F)(F)F)OCCCN1CCC2(CCC(c3ccccc3)CC2)C1=O (stereo not drawn) | . | 4.1 | . | -6.7 | . | .
Cc1cc(C)c(OCCN2CCCC2)c(Cl)c1 | -0.4 | 0.0 | 3.7 | -2.7 | . | .
C=CCNc1cccc2c1S(=O)(=O)N[C@@H](C)CO2 | . | 1.7 | . | 0.0 | . | .
Cn1c(=O)c2c(nc(CN3CCN(CCO)CC3)n2Cc2ccccc2Cl)n(C)c1=O | -1.7 | 12.1* | 24.0 | 5.8 | -1.5 | -0.8
CC(=O)N(C)c1ccc(N=Nc2c(C)[nH]n(C(N)=S)c2=O)cc1 | -0.3 | 1.6 | -4.3 | 4.8 | . | .
COc1ccc(OCC(=O)NC2CCCCCCC2)cc1 | -0.7 | 11.3* | 38.1 | -4.0 | -3.0 | -2.2
CC1CCCN(C(=O)C23CCC(C)(C(=O)C2)C3(C)C)C1 (stereo not drawn) | -0.4 | 4.8 | -2.3 | 11.4* | 4.0 | 7.1
O=C(Nc1ccc(F)cc1)OCc1cn(Cc2ccc(C(F)(F)F)cc2)nn1 | . | 0.3 | . | -1.8 | . | .
SMILES | NTR1 ag | PLC-gamma1 inh | Arrestin-AP2 inh | PLC-beta3 inh | PLCg1 ctr | PLCb3 confirm
Cc1ccc(C(=O)n2nc(-c3ccco3)nc2N)cc1 | 0.3 | 3.4 | -1.6 | 4.2 | . | .
CCCCN1CC(COCc2ccccc2)Oc2cccc(Sc3ccc(OC)c(OC)c3)c2S1(=O)=O (stereo not drawn) | . | 2.7 | . | 5.0 | . | .
Cc1ccc(N2C(=O)CS(=O)(=O)CC2=O)cc1 | 1.5 | -4.4 | 3.2 | 0.8 | . | .
C=CCN1C(=O)[C@@H](CC(=O)NCCCC)[C@]2(C(=O)OC)CCCCC=C12 | . | 2.4 | . | -1.7 | . | .
C=CCNc1cccc(Br)c1 | 0.1 | 4.1 | 3.4 | 11.2* | -7.5 | -3.4
O=C(COC(=O)c1ccc(S(=O)(=O)NCc2ccco2)cc1)Nc1ccccc1OC(F)F | 0.5 | 5.2 | 1.9 | 11.6* | -6.4 | -0.5
O=C(Cn1cnc2sc(-c3ccccc3)cc2c1=O)NCc1ccccc1 | 8.0 | 9.5* | -3.8 | 3.8 | -37.0 | -84.1
CC(C)n1nc(C(=O)Oc2cc(Cl)ccc2Cl)c2ccccc2c1=O | -1.3 | 1.6 | -4.6 | 3.8 | . | .
CCOC(=O)/C(C#N)=C/c1c(OCC)n(CC)c2ccccc12 | 1.4 | 10.4* | 1.4 | -8.0 | -10.1 | -8.7
COc1cc(/C=N/NC(N)=S)ccc1OCC(=O)Nc1ccc(C)c(C)c1 | 1.1 | 4.7 | 2.7 | 2.6 | . | .
Cc1ccc(-n2nc3cc(C)c(N)cc3n2)cc1 | -0.5 | -365.2 | 35.0 | -468.5 | . | .
COc1ccc(CN(CCN2CCOCC2)C(=O)c2cc(F)cc(F)c2)cc1OC | . | -0.5 | . | 2.4 | . | .
O=C(Cc1ccccc1)N1CCC(Oc2cccnc2)CC1 | . | 0.5 | . | -0.6 | . | .
C=CCN1C(=O)[C@H](CC(=O)N2CCCCC2)[C@@]2(C(=O)OCC)CCCC=C12 | . | -0.1 | . | -0.9 | . | .
CCc1ccc(NS(=O)(=O)c2ccc3c(c2)CCN3C(=O)CCC(=O)O)cc1 | 2.4 | 10.0* | 3.8 | 0.1 | -6.0 | -4.7
CC(C)CN1C(=O)C[C@]2(C(=O)N(C)c3ccc(NC(=O)C(C)(C)C)cc32)C1c1ccccc1 (stereo partly drawn) | . | -6.8 | . | -6.6 | . | .
CCN(CC)C(=O)CC[C@@H]1CC[C@]2(CCCN(Cc3ccc(Cl)cc3)C2)O1 | . | -1.6 | . | 4.6 | . | .
O=C(CSc1ccccc1)NC1CCCCN(Cc2ccc(Cl)cc2)C1=O (stereo not drawn) | . | -1.1 | . | -2.0 | . | .
O=C1c2ccccc2C(=O)N1CCCCN(C(=O)c1ccc([N+](=O)[O-])cc1)c1ccc(Cl)cc1 | 2.4 | 11.6* | 5.3 | 2.8 | 3.7 | 2.3
CCNC(=S)NN=C1CCC(C(C)(C)C)CC1 (stereo not drawn) | -0.8 | 13.0* | 5.4 | -0.9 | -7.2 | -4.8
CC(C)c1ccc(NC(=O)Cc2ccc(NC3=NC4CS(=O)(=O)CC4S3)cc2)cc1 (stereo not drawn) | -0.9 | 10.7* | -8.1 | 4.1 | -4.0 | -2.8
